The source of these data is ChEMBL document CHEMBL4428026, “Discovery of New Monocarbonyl Ligustrazine-Curcumin Hybrids for Intervention of Drug-Sensitive and Drug-Resistant Lung Cancer” (J Med Chem, 2016).

Active and inactive are the calls of the source. The calls are words filed in the database; no cut-off is given here.

The test system of data set [1] is A549/CDDP. Briefly: Induction of apoptosis in human A549/CDDP cells at 0.6 to 1.2 uM after 24 hrs by annexin V-FITC/propidium iodide staining-based flow cytometry. The data set is classed as functional, cell-based. The method, boiled down: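 Cells were seeded at 1 × 10^5/well and treated 24 h with DMSO (1%) or compound. They were then washed in PBS, stained with FITC-Annexin V and propidium iodide, and apoptotic fractions were quantified by flow cytometry.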
In general terms: A flow cytometer gives signals particle by particle.

Data set [2] deals with A549/CDDP. Put plainly: Anticancer activity against human A549/CDDP cells xenografted in BALB/c nude mouse assessed as tumor growth inhibition at 20 mg/kg, ip administered daily for 15 consecutive days measured every 3 days. The data set is classed as functional. Conditions: read-out: TGI. The method, boiled down:
(§1)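 Both sexes of athymic BALB/c nude mice (4-5 weeks) were inoculated subcutaneously with A549/DDP cells (1 × 10^7/mouse). Once tumors reached 180-200 mm3, mice were randomized (n = 8). They received ip dosing daily for 15 consecutive days, with vehicle PBS/DMSO/cremophor-EL (8:1:1). Tumors were measured by caliper and volume was taken as width2 × length/2. Growth inhibition was taken from tumor weight (w/w).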

Data set [3] deals with A549/CDDP. Briefly: Decrease in P-gp mRNA level in human A549/CDDP cells at 0.6 to 1.2 uM after 24 hrs by RT-PCR method. The data set is classed as functional, cell-based. In a few lines:
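A549/DDP cells (1 × 10^6) were treated with vehicle or 0.6 or 1.2 µM compound for 24 h. Total RNA was reverse-transcribed with oligo dT primers. ABCB1 transcripts were quantified by real-time RT-PCR relative to GAPDH and expressed as fold of the 0.1% DMSO control. Three independent experiments were run.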

A short description of data set [4]: Toxicity in BALB/c nude mouse xenografted with human A549/CDDP cells assessed as body weight at 40 mg/kg, ip administered daily for 15 consecutive days measured on day 1 (reference value: 19.3 +/- 1.55 g). It is filed as organism-based. The settings on record: in vivo.
In data set [5] the test system is A549/CDDP. Briefly: Anticancer activity against human A549/CDDP cells xenografted in BALB/c nude mouse assessed as tumor growth inhibition at 40 mg/kg, ip administered daily for 15 consecutive days measured every 3 days. The data set is classed as functional. The settings on record: 15 days, read-out: TGI. In a few lines:
as §1
(In general: Xenograft models place foreign cells or tissue in a host animal.)

Another data set deals with Thioredoxin reductase (Homo sapiens, UniProt Q16881+Q9NNW7+Q86VQ6). Briefly: Inhibition of thioredoxin reductase (unknown origin) after 2 hrs by DTNB dye based microplate spectrophotometry. It is filed as protein assay. In a few lines: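 NADPH-reduced TrxR (0.16 µM) was preincubated in triplicate with vehicle DMSO (0.1%, v/v) or varying compound concentrations for 2 h. It was then reacted with 2 mM DTNB and 200 µM NADPH for 3 min, and absorbance was read at 412 nm. IC50 was derived.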

The next data set deals with A549. Put plainly: Decrease in Trx expression in human A549 cells at 2.1 to 4.2 uM after 24 hrs by Western blot method. The data set is classed as functional, cell-based. The method, boiled down: (§2)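 Cells were plated at 1 × 10^6/well overnight, then treated 24 h with vehicle DMSO (0.1%, v/v) or compound (A549, 2.1 or 4.2 µM; A549/DDP, 0.6 or 1.2 µM). Lysis was at 4 °C. Lysates were run on SDS-PAGE (7.5% gel, 20 µg/lane) and immunoblotted with ECL detection; phospho-Akt Ser473 and phospho-ERK Thr202/Tyr204 were probed. Bands were normalized to GAPDH (TrxR, Trx) or β-actin. Three independent experiments were run.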
(A western blot detects proteins with antibodies after separation by electrophoresis.)

The test system of data set [6] is A549/CDDP. Briefly: Decrease in Trx expression in human A549/CDDP cells at 0.6 to 1.2 uM after 24 hrs by Western blot method. It is filed as functional, cell-based. The method, boiled down:
as §2

Turning to `COc1cc(/C=C/C(=O)/C=C/c2nc(C)c(C)nc2C)ccc1O`, the result in the data set on A549/CDDP [1], in the data set on A549/CDDP [3], in the data set with A549 and with A549/CDDP [6] was Active. In addition, in the data set on A549/CDDP [2], the inhibition in vivo at 20 mg/kg amounted to 36%. In addition, the Activity in data set [4] is 19.9 g. Also, the inhibition in vivo at 40 mg/kg in the data set with A549/CDDP [5] stood at 67%. Further, the IC50 (commonly the concentration needed to halve the response being measured) against Thioredoxin reductase was 2950 nM.
